# Active and inactive are the calls of the source. No cut-off for these calls is given here.
# Assays:
# [1] = Toxicity in Laca mouse infected with Plasmodium berghei ANKA assessed as death at 10 ug, ip administered for 4 days measured on day 9; type: organism-based; conditions: in vivo, 96 h
# Procedure, shortened: (§1)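 Six mice per group received 1x10⁶ parasitized RBCs (P. berghei ANKA) i.p. on D0. TLR7 agonist was given i.p., 0.2 mL/mouse, daily D0–D3. PBS-treated infected and uninfected groups served as controls. Survival was monitored alongside parasitemia from Giemsa-stained thin blood smears.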
# Plasmodium berghei [2] = assay: Antiparasitic activity against Plasmodium berghei ANKA infected in Laca mouse assessed as change in Treg cell level in spleen at 10 ug, ip co-administered with chloroquine for 4 days measured on day 10 and 21 by flow cytometry; type: functional, organism-based
# Plasmodium berghei [3] = assay: Antiparasitic activity against Plasmodium berghei ANKA infected in Laca mouse assessed as reduction in CD8+ cell level in brain at 10 ug, ip co-administered with chloroquine for 4 days measured on day 21 by flow cytometry; type: functional, organism-based
# Plasmodium berghei [4] = assay: Antiparasitic activity against Plasmodium berghei ANKA infected in Laca mouse assessed as increase in IFN-gamma level in serum at 10 ug, ip administered for 4 days measured on day 10 by sandwich ELISA
# Plasmodium berghei [5] = assay: Antiparasitic activity against Plasmodium berghei ANKA infected in Laca mouse assessed as decrease in serum TNFalpha level at 10 ug, ip co-administered with chloroquine for 4 days measured on day 10 by sandwich ELISA; type: functional, organism-based
# Plasmodium berghei [6] = assay: Antiparasitic activity against Plasmodium berghei ANKA infected in Laca mouse assessed as increase in serum IL-10 level at 10 ug, ip co-administered with chloroquine for 4 days measured on day 10 by sandwich ELISA; type: functional, organism-based
# Plasmodium berghei [7] = assay: Antiparasitic activity against Plasmodium berghei ANKA infected in Laca mouse assessed as decrease in serum TNFalpha level at 10 ug, ip administered for 4 days measured on day 10 by sandwich ELISA; type: functional, organism-based
# [8] = Toxicity in Laca mouse infected with Plasmodium berghei ANKA assessed as body weight loss at 10 ug, ip administered for 4 days; type: organism-based; conditions: in vivo, 96 h
# Plasmodium berghei [9] = assay: Antiparasitic activity against Plasmodium berghei ANKA infected in Laca mouse assessed as reduction in CD3+ cell level in brain at 10 ug, ip co-administered with chloroquine for 4 days measured on day 10 by flow cytometry; type: functional, organism-based
# Plasmodium berghei [10] = assay: Antiparasitic activity against Plasmodium berghei ANKA infected in Laca mouse assessed as parasitemia at 10 ug, ip administered for 4 days measured on day 7 by Giemsa-staining based assay; type: functional
# Plasmodium berghei [11] = assay: Antiparasitic activity against Plasmodium berghei ANKA infected in Laca mouse assessed as parasitemia at 10 ug, ip co-administered with chloroquine for 4 days measured on day 30 by Giemsa-staining based assay; type: functional
# Plasmodium berghei [12] = assay: Antiparasitic activity against Plasmodium berghei ANKA infected in Laca mouse assessed as reduction in CD8+ cell level in brain at 10 ug, ip co-administered with chloroquine for 4 days measured on day 10 by flow cytometry; type: functional, organism-based
# Plasmodium berghei [13] = assay: Antiparasitic activity against Plasmodium berghei ANKA infected in Laca mouse assessed as reduction in CD3+ cell level in brain at 10 ug, ip co-administered with chloroquine for 4 days measured on day 21 by flow cytometry; type: functional, organism-based
# Plasmodium berghei [14] = assay: Antiparasitic activity against Plasmodium berghei ANKA infected in Laca mouse assessed as increase in serum IL-27 level at 10 ug, ip administered for 4 days measured on day 10 by sandwich ELISA; type: functional, organism-based
# Plasmodium berghei [15] = assay: Antiparasitic activity against Plasmodium berghei ANKA infected in Laca mouse assessed as increase in CD3+ cell level in spleen at 10 ug, ip co-administered with chloroquine for 4 days measured on day 10 by flow cytometry; type: functional, organism-based
# Plasmodium berghei [16] = assay: Antiparasitic activity against Plasmodium berghei ANKA infected in Laca mouse assessed as increase in Treg cell level in spleen at 10 ug, ip co-administered with chloroquine for 4 days measured on day 21 by flow cytometry; type: functional, organism-based
# Plasmodium berghei [17] = assay: Antiparasitic activity against Plasmodium berghei ANKA infected in Laca mouse assessed as increase in Treg cell level in brain at 10 ug, ip co-administered with chloroquine for 4 days measured on day 21 by flow cytometry; type: functional, organism-based
# [18] = Toxicity in Laca mouse infected with Plasmodium berghei ANKA assessed as death at 10 ug, ip administered for 4 days measured on day 15; type: organism-based; conditions: in vivo, 96 h; procedure, shortened: as §1
# Plasmodium berghei [19] = assay: Antiparasitic activity against Plasmodium berghei ANKA infected in Laca mouse assessed as increase in serum IL-10 level at 10 ug, ip administered for 4 days measured on day 10 by sandwich ELISA; type: functional, organism-based
# Plasmodium berghei [20] = assay: Antiparasitic activity against Plasmodium berghei ANKA infected in Laca mouse assessed as decrease in Treg cell level in brain at 10 ug, ip co-administered with chloroquine for 4 days measured on day 10 by flow cytometry
# Plasmodium berghei [21] = assay: Antiparasitic activity against Plasmodium berghei ANKA infected in Laca mouse assessed as reduction in CD4+ cell level in brain at 10 ug, ip administered for 4 days measured on day 10 and 21 by flow cytometry; type: functional, organism-based
# [22] = Toxicity in Laca mouse infected with Plasmodium berghei ANKA assessed as death at 10 ug, ip co-treated with chloroquine for 4 days measured on day 30; conditions: in vivo, 96 h
# Plasmodium berghei [23] = assay: Antiparasitic activity against Plasmodium berghei ANKA infected in Laca mouse assessed as reduction in parasitemia at 10 ug, ip co-administered with chloroquine for 4 days measured on day 23 by Giemsa-staining based assay; type: functional, organism-based
# Plasmodium berghei [24] = assay: Antiparasitic activity against Plasmodium berghei ANKA infected in Laca mouse assessed as increase in IFN-gamma level in serum at 10 ug, ip co-administered with chloroquine for 4 days measured on day 10 by sandwich ELISA
# [25] = Toxicity in Laca mouse infected with Plasmodium berghei ANKA assessed as death at 10 ug, ip administered for 4 days measured on day 10 and 21; type: organism-based; conditions: in vivo, 96 h; procedure, shortened: as §1
# Plasmodium berghei [26] = assay: Antiparasitic activity against Plasmodium berghei ANKA infected in Laca mouse assessed as increase in Treg cell level in spleen at 10 ug, ip administered for 4 days measured on day 10 and 21 by flow cytometry; type: functional, organism-based
# Plasmodium berghei [27] = assay: Antiparasitic activity against Plasmodium berghei ANKA infected in Laca mouse assessed as reduction in CD4+ cell level in brain at 10 ug, ip co-administered with chloroquine for 4 days measured on day 10 and 21 by flow cytometry; type: functional, organism-based
# Plasmodium berghei [28] = assay: Antiparasitic activity against Plasmodium berghei ANKA infected in Laca mouse assessed as increase in serum IL-27 level at 10 ug, ip co-administered with chloroquine for 4 days measured on day 10 by sandwich ELISA; type: functional, organism-based
# Plasmodium berghei [29] = assay: Antiparasitic activity against Plasmodium berghei ANKA infected in Laca mouse assessed as reduction in CD4+ cell level in brain at 10 ug, ip co-administered with chloroquine for 4 days measured on day 21 by flow cytometry; type: functional, organism-based
# [30] = Toxicity in Laca mouse infected with Plasmodium berghei ANKA assessed as death at 10 ug, ip co-treated with chloroquine for 4 days measured on day 30; conditions: in vivo, 96 h; remark: listed apart in the source
compound,measurement,setting,value
CCCCc1nc2c(N)nc3ccccc3c2n1Cc1ccccc1,Activity,[1],Toxic
same,Activity,Plasmodium berghei [2],Active
same,Activity,Plasmodium berghei [3],inactive
same,Activity,Plasmodium berghei [4],Active
same,Activity,Plasmodium berghei [5],Active
same,Activity,Plasmodium berghei [6],Active
same,Activity,Plasmodium berghei [7],Active
same,Activity,[8],Toxic
same,Activity,Plasmodium berghei [9],Active
same,Activity,Plasmodium berghei [10],5.7%
same,Activity,Plasmodium berghei [11],11.65%
same,Activity,Plasmodium berghei [12],Active
same,Activity,Plasmodium berghei [13],inactive
same,Activity,Plasmodium berghei [14],Active
same,Activity,Plasmodium berghei [15],Active
same,Activity,Plasmodium berghei [16],Active
same,Activity,Plasmodium berghei [17],Active
same,Activity,[18],Toxic
same,Activity,Plasmodium berghei [19],Active
same,Activity,Plasmodium berghei [20],Active
same,Activity,Plasmodium berghei [21],Active
same,Activity,[22],Toxic
same,Activity,Plasmodium berghei [23],Active
same,Activity,Plasmodium berghei [24],Active
same,Activity,[25],Toxic
same,Activity,Plasmodium berghei [26],Active
same,Activity,Plasmodium berghei [27],Active
same,Activity,Plasmodium berghei [28],Active
same,Activity,Plasmodium berghei [29],inactive
same,Activity,[30],Toxic

# From ChEMBL document CHEMBL4316616, “Efficacy of TLR7 agonistic imidazoquinoline as immunochemotherapeutic agent against P. Berghei ANKA infected rodent host” (Bioorg Med Chem Lett, 2019)
